Active and inactive are the calls of the source. No cut-off for these calls is given here.
Experiments:
Mus musculus [1] = experiment: Antiangiogenic activity in C57BL/6 mouse assessed as inhibition of bFGF-induced neovascularization at 10 uM, sc after 7 days by matrigel plug assay relative to control; format: functional, organism-based
How it was run: (§1)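 C57BL/6 mice, male, three per group; 0.5 mL Matrigel with bFGF (10 ng/mL) plus compound (10 μM) or DMSO vehicle injected subcutaneously, allowed to form a plug. After 7 days, plugs excised, formaldehyde-fixed, paraffin-embedded, sectioned, H&E stained. Plug hemoglobin quantified by QuantiChrom kit against hemoglobin standard. Means ± SEM; ANOVA with Dunnett or Student's t test.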

HUVEC [2] = experiment: Inhibition of VEGF-stimulated Akt phosphorylation in HUVEC at 2.5 to 10 uM after 1 hr by Western blot analysis; format: cell-based; settings: Homo sapiens
How it was run: (§2)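 Confluent HUVECs starved 16 h in RPMI 1640 with 5% FBS. Pretreated 60 min with compound (2.5–10 μM) or vehicle, then stimulated with VEGF 10 ng/mL for 10 min. Lysates (50 μg protein) run on SDS-PAGE under reducing conditions. Blots probed for phospho-Erk1/2 or phospho-Akt and total proteins; chemiluminescence detection.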

Aorta [3] = experiment: Antiangiogenic activity in Wistar rat aortic ring assessed as complete inhibition of microvessel sprouting at 2.5 uM after 7 days by phase-contrast microscopy; format: functional, tissue-based
HUVEC [4] = experiment: Antiangiogenic activity in HUVEC assessed as inhibition of VEGF-induced endothelial migration at > 5 uM after 6 hrs using Diff-Quik staining by modified Boyden chamber based chemotactic migration assay; format: functional, cell-based; settings: Homo sapiens
How it was run: (§3)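 Modified Boyden chamber, 8 μm membrane coated with 0.1% gelatin. HUVECs (2.5 × 10^5 cells/mL) in Medium 199 with 0.1% BSA in upper chamber. Lower well held Medium 199, 0.1% BSA, VEGF 10 ng/mL, with or without compound. After 6 h at 37 C, migrated cells methanol-fixed, Diff-Quik stained, counted in three fields at 200×.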

[5] = target: T1, Mitogen-activated protein kinase; ERK1/ERK2 (Homo sapiens) (UniProt P27361+P28482); experiment: Inhibition of VEGF-stimulated ERK1/2 activation in HUVEC after 1 hr by Western blot analysis; format: protein assay; how it was run: as §2
Aorta [6] = experiment: Antiangiogenic activity in Wistar rat aortic ring assessed as complete inhibition of microvessel sprouting at 2.5 uM after 7 days by phase-contrast microscopy relative to steperoxide A; format: functional
HUVEC [7] = experiment: Antiangiogenic activity in HUVEC assessed as inhibition of tube formation at 25 uM after 12 hrs by light microscopy matrigel based assay; format: functional; settings: Homo sapiens
How it was run: (§4)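 HUVECs (passages 3–7) at 1 × 10^5 cells/mL in HuMedia EG2 with compound or DMSO seeded onto solidified Matrigel. Incubated 12 h at 37 C, 5% CO2. Tube formation observed under inverted light microscope at 40× and photographed.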

HUVEC [8] = experiment: Antiangiogenic activity in HUVEC assessed as inhibition of VEGF-induced endothelial migration after 6 hrs using Diff-Quik staining by modified Boyden chamber based chemotactic migration assay; format: functional, cell-based; settings: Homo sapiens; how it was run: as §3
HUVEC [9] = experiment: Antiangiogenic activity in HUVEC assessed as inhibition of tube formation at 2.5 to 10 uM after 12 hrs by light microscopy matrigel based assay; format: functional, cell-based; settings: Homo sapiens; how it was run: as §4
HUVEC [10] = experiment: Antiangiogenic activity in HUVEC assessed as complete inhibition of tube formation at 50 uM after 12 hrs by light microscopy matrigel based assay; format: functional, cell-based; settings: Homo sapiens; how it was run: as §4
HUVEC [11] = experiment: Antiproliferative activity against HUVEC after 72 hrs by WST8 assay; format: functional, cell-based; settings: Homo sapiens
How it was run: (§5)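 HUVECs at 1.5 × 10^4 cells/mL plated and grown 24 h. Medium then replaced with HuMedia EG2 containing compound or DMSO for 72 h at 37 C, 5% CO2. Proliferation read by WST-8 absorbance at 450 nm.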

HUVEC [12] = experiment: Antiproliferative activity against HUVEC at 25 uM after 72 hrs by WST8 assay; format: functional; settings: Homo sapiens; how it was run: as §5
[13] = target: T1, Mitogen-activated protein kinase; ERK1/ERK2 (Homo sapiens); experiment: Inhibition of VEGF-stimulated ERK1/2 phosphorylation in HUVEC at 2.5 to 10 uM by Western blot analysis; format: protein assay; settings: TDE = time-dependent effect; how it was run: as §2
Mus musculus [14] = experiment: Antiangiogenic activity in C57BL/6 mouse assessed as decrease in hemoglobin level at 10 uM, sc after 7 days using hematoxylin eosin staining by matrigel plug assay relative to control; format: functional, organism-based; how it was run: as §1
Aorta [15] = experiment: Antiangiogenic activity in Wistar rat aortic ring assessed as complete inhibition of microvessel sprouting at 25 uM after 7 days by phase-contrast microscopy; format: functional, tissue-based

T1 sequence (P27361 whole entry, looked up): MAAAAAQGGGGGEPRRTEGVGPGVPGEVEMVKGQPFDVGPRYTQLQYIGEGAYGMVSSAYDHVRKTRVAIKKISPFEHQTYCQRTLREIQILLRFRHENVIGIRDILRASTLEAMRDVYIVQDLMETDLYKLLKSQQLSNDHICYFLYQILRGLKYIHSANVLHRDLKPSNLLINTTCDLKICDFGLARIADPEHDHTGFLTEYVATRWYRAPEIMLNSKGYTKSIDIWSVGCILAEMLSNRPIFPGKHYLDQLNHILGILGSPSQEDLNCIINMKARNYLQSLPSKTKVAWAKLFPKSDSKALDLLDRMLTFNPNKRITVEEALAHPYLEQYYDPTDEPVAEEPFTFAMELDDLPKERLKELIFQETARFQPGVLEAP
T1 sequence (P28482 whole entry, looked up): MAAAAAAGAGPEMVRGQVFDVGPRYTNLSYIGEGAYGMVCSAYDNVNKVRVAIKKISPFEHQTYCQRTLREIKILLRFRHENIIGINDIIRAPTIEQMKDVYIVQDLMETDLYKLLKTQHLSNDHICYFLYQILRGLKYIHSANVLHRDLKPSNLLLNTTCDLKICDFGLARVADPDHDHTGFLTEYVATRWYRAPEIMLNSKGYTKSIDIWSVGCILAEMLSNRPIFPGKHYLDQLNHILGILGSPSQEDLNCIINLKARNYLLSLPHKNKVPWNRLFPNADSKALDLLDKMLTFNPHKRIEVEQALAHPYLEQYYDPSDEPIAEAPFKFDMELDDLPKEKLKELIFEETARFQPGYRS

CC1(C)C=CC(=O)[C@@]2(C)OO[C@@H]3C[C@]12CCC3(O)CO (stereo partly drawn) [MERULIN C]
Activity (Mus musculus [1]): Active | inhibition (HUVEC [2]): inactive | Activity (Aorta [3]): Active | Activity (HUVEC [4]): Active | inhibition [5]: Dose-dependent effect | fold change (FC) (Aorta [6]): 10 | inhibition at 25 µM (HUVEC [7]): 50% | Activity (HUVEC [8]): Dose-dependent effect | inhibition (HUVEC [9]): inactive | inhibition (HUVEC [10]): Active | Activity (HUVEC [11]): Dose-dependent effect | IC50 (HUVEC [11]): 900 nM | inhibition at 25 µM (HUVEC [12]): 90% | inhibition [13]: tde | Activity (Mus musculus [14]): Active

CC1(C)CCC(=O)[C@@]2(C)OO[C@@H]3C[C@@]12CCC3(O)CO (stereo partly drawn)
Activity (Aorta [15]): inactive

CC1(C)C=CC(=O)[C@@]2(C)OO[C@@H]3C[C@]12CCC3O (stereo partly drawn)
Activity (Aorta [15]): Active

CC1(C)CCC(=O)[C@@]2(C)OO[C@@H]3C[C@@]12CC[C@H]3O
Activity (Aorta [15]): inactive

From ChEMBL document CHEMBL2016456, “Antiangiogenic effect of chamigrane endoperoxides from a Thai mangrove-derived fungus” (J Nat Prod, 2011)
